Active and inactive are the calls of the source. The rule behind the calls is not given here.
Columns and labels:
Rattus norvegicus [1] = experiment: Antihypertensive activity in L-NAME-induced Wistar rat assessed as decrease in blood ALT level at 20 mg/kg/day, po for last 4 weeks measured after 8 weeks; format: functional
Summary of the method: (§1)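 Two-month-old male Wistar rats given L-NAME in drinking water (20 mg/kg/day) for 8 weeks. From week 4, treatment is given daily in drinking water during 12.00–18.00 h, at the dose stated in the line. Ten rats per group. Sacrificed under halothane between 9.00 and 10.00 h. Serum is measured on an automatic analyzer. Mean ± SEM, nonparametric statistics.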

Rattus norvegicus [2] = experiment: Antihypertensive activity in Wistar rat assessed as normalization of L-NAME-induced heart weight at 20 mg/kg/day, po for 4 weeks in presence of L-NAME; format: functional, organism-based; conditions: 28 mg/kg, in the assay text read “28 mg/kg/day” for “20 mg/kg/day”
Summary of the method: (§2)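 L-NAME (20 mg/kg/day, drinking water, 8 weeks) hypertensive two-month-old male Wistar rats; treatments in drinking water daily for the last 4 weeks. Systolic pressure by tail-cuff in conscious animals. At sacrifice heart weighed (corrected to body weight); aortic rings from descending thoracic aorta, formaldehyde-flushed, media thickness by planimetry. Mean ± SEM of 10 rats.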

Rattus norvegicus [3] = experiment: Antihypertensive activity in Wistar rat assessed as normalization of L-NAME-induced systolic blood pressure at 20 mg/kg/day, po for 4 weeks; format: functional, organism-based; conditions: Artery; summary of the method: as §2
Rattus norvegicus [4] = experiment: Antihypertensive activity in Wistar rat assessed as normalization of L-NAME-induced systolic blood pressure at 10 mg/kg/day, po for 4 weeks; format: functional, organism-based; conditions: Artery; summary of the method: as §2
Rattus norvegicus [5] = experiment: Antihypertensive activity in L-NAME-induced Wistar rat assessed as decrease in blood creatinine level at 20 mg/kg/day, po for last 4 weeks measured after 8 weeks; format: functional; summary of the method: as §1
Rattus norvegicus [6] = experiment: Antihypertensive activity in L-NAME-induced Wistar rat assessed as decrease in blood triglyceride level at 20 mg/kg/day, po for last 4 weeks measured after 8 weeks; format: functional; summary of the method: as §1
Rattus norvegicus [7] = experiment: Antihypertensive activity in L-NAME-induced Wistar rat assessed as decrease in blood AST level at 20 mg/kg/day, po for last 4 weeks measured after 8 weeks; format: functional; summary of the method: as §1
Rattus norvegicus [8] = experiment: Antihypertensive activity in L-NAME-induced Wistar rat assessed as decrease in blood protein level at 20 mg/kg/day, po for last 4 weeks measured after 8 weeks; format: functional; summary of the method: as §1
Rattus norvegicus [9] = experiment: Antihypertensive activity in L-NAME-induced Wistar rat assessed as decrease in blood urea level at 20 mg/kg/day, po for last 4 weeks measured after 8 weeks; format: functional; summary of the method: as §1
Rattus norvegicus [10] = experiment: Antihypertensive activity in L-NAME-induced Wistar rat assessed as decrease in blood calcium level at 20 mg/kg/day, po for last 4 weeks measured after 8 weeks; format: functional; summary of the method: as §1
Rattus norvegicus [11] = experiment: Antihypertensive activity in Wistar rat assessed as normalization of L-NAME-induced aorta thickness at 10 mg/kg/day, po for 4 weeks; format: functional, organism-based; summary of the method: as §2
Rattus norvegicus [12] = experiment: Antihypertensive activity in L-NAME-induced Wistar rat assessed as decrease in blood Na+ level at 20 mg/kg/day, po for last 4 weeks measured after 8 weeks; format: functional; summary of the method: as §1
[13] = Antioxidant activity assessed as inhibition of oxidation of chromogen (ABTS) measured per mmol/L of product by total antioxidant assay; format: functional
Summary of the method: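 Total antioxidant status kit: inhibition of ABTS oxidation by metmyoglobin and hydrogen peroxide, followed at 600 nm absorbance; antioxidant ability proportional to absorbance reduction, expressed as mM. Compounds tested at 1 mmol/L.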

Rattus norvegicus [14] = experiment: Antihypertensive activity in L-NAME-induced Wistar rat assessed as decrease in blood […] level at 20 mg/kg/day, po for last 4 weeks measured after 8 weeks; format: functional; summary of the method: as §1
Rattus norvegicus [15] = experiment: Antihypertensive activity in L-NAME-induced Wistar rat assessed as decrease in blood LDH level at 20 mg/kg/day, po for last 4 weeks measured after 8 weeks; format: functional; summary of the method: as §1
Rattus norvegicus [16] = experiment: Antihypertensive activity in L-NAME-induced Wistar rat assessed as decrease in blood glucose level at 20 mg/kg/day, po for last 4 weeks measured after 8 weeks; format: functional; summary of the method: as §1
VSMC = experiment: Displacement of [125I]angiotensin II from angiotensin 2 receptor in Wistar rat VSMC cells by gamma-counter; format: cell-based; parameters: concentration or dose not given beside the values
Summary of the method: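 Rat aortic VSMC (collagenase-derived primary cultures, passages 3-5) resuspended in Tris-glucose-NaCl buffer pH 7.4 at 0.5 μg/μL protein; 125 μg protein incubated 45 min with 0.15 nM 125I-angiotensin II plus compound. Bound separated by centrifugation, pellet washed with cold 0.15 M NaCl, gamma counted; nonspecific binding with 10^-4 M angiotensin II.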

Rattus norvegicus [17] = experiment: Antihypertensive activity in L-NAME-induced Wistar rat assessed as decrease in blood cholesterol level at 20 mg/kg/day, po for last 4 weeks measured after 8 weeks; format: functional; summary of the method: as §1
Rattus norvegicus [18] = experiment: Antihypertensive activity in L-NAME-induced Wistar rat assessed as decrease in blood creatinine level at 30 mg/kg/day, po for last 4 weeks measured after 8 weeks; format: functional; summary of the method: as §1
Rattus norvegicus [19] = experiment: Antihypertensive activity in Wistar rat assessed as normalization of L-NAME-induced HNE-lysine accumulation in vessel walls at 30 mg/kg/day, po for 4 weeks in presence of losartan; format: functional, organism-based
Summary of the method: (§3)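 Male Wistar rats on L-NAME in drinking water (20 mg/kg/day) for 8 weeks, treatments in drinking water for the last 4 weeks. Thoracic aorta lysates run on SDS-PAGE and Western blotted for collagen type I, fibronectin or HNE-lysine, with β-tubulin as loading control; ECL detection, densitometry. Expressed as percent of basal; mean ± SEM of 10 experiments.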

Rattus norvegicus [20] = experiment: Antihypertensive activity in L-NAME-induced Wistar rat assessed as decrease in blood urea level at 30 mg/kg/day, po for last 4 weeks measured after 8 weeks; format: functional; summary of the method: as §1
Rattus norvegicus [21] = experiment: Antihypertensive activity in L-NAME-induced Wistar rat assessed as decrease in blood Na+ level at 30 mg/kg/day, po for last 4 weeks measured after 8 weeks; format: functional; summary of the method: as §1
Rattus norvegicus [22] = experiment: Antihypertensive activity in Wistar rat assessed as normalization of L-NAME-induced fibronectin content in vessel walls at 30 mg/kg/day, po for 4 weeks in presence of losartan; format: functional, organism-based; summary of the method: as §3
Rattus norvegicus [23] = experiment: Antihypertensive activity in L-NAME-induced Wistar rat assessed as decrease in blood triglyceride level at 30 mg/kg/day, po for last 4 weeks measured after 8 weeks; format: functional; summary of the method: as §1
Rattus norvegicus [24] = experiment: Antihypertensive activity in L-NAME-induced Wistar rat assessed as decrease in blood cholesterol level at 30 mg/kg/day, po for last 4 weeks measured after 8 weeks; format: functional; summary of the method: as §1
Rattus norvegicus [25] = experiment: Antihypertensive activity in L-NAME-induced Wistar rat assessed as decrease in blood protein level at 30 mg/kg/day, po for last 4 weeks measured after 8 weeks; format: functional; summary of the method: as §1
Rattus norvegicus [26] = experiment: Antihypertensive activity in L-NAME-induced Wistar rat assessed as decrease in blood glucose level at 30 mg/kg/day, po for last 4 weeks measured after 8 weeks; format: functional; summary of the method: as §1
Rattus norvegicus [27] = experiment: Antihypertensive activity in L-NAME-induced Wistar rat assessed as decrease in blood ALT level at 30 mg/kg/day, po for last 4 weeks measured after 8 weeks; format: functional; summary of the method: as §1
Rattus norvegicus [28] = experiment: Antihypertensive activity in L-NAME-induced Wistar rat assessed as decrease in blood AST level at 30 mg/kg/day, po for last 4 weeks measured after 8 weeks; format: functional; summary of the method: as §1
Rattus norvegicus [29] = experiment: Antihypertensive activity in L-NAME-induced Wistar rat assessed as decrease in blood […] level at 30 mg/kg/day, po for last 4 weeks measured after 8 weeks; format: functional; summary of the method: as §1
Rattus norvegicus [30] = experiment: Antihypertensive activity in Wistar rat assessed as normalization of L-NAME-induced collagen 1 level in vessel walls at 30 mg/kg/day, po for 4 weeks in presence of losartan; format: functional, organism-based; summary of the method: as §3
Rattus norvegicus [31] = experiment: Antihypertensive activity in L-NAME-induced Wistar rat assessed as decrease in blood calcium level at 30 mg/kg/day, po for last 4 weeks measured after 8 weeks; format: functional; summary of the method: as §1
Rattus norvegicus [32] = experiment: Antihypertensive activity in Wistar rat assessed as normalization of L-NAME-induced heart weight at 30 mg/kg/day, po for 4 weeks in presence of L-NAME; format: functional, organism-based; summary of the method: as §2
Rattus norvegicus [33] = experiment: Antihypertensive activity in Wistar rat assessed as normalization of L-NAME-induced systolic blood pressure at 30 mg/kg/day, po for 4 weeks; format: functional, organism-based; conditions: Artery; summary of the method: as §2
Rattus norvegicus [34] = experiment: Antihypertensive activity in L-NAME-induced Wistar rat assessed as decrease in blood LDH level at 30 mg/kg/day, po for last 4 weeks measured after 8 weeks; format: functional; summary of the method: as §1

## CCCCc1nc(Cl)c(CO)n1Cc1ccc(-c2ccccc2-c2nnn[nH]2)cc1 [LOSARTAN]
Rattus norvegicus [1]
  Activity: 24 IU/L
Rattus norvegicus [2]
  Activity: Active
Rattus norvegicus [3]
  Activity: Active
Rattus norvegicus [4]
  Activity: inactive
Rattus norvegicus [5]
  Activity: 0.42 mg/dL
Rattus norvegicus [6]
  Activity: 65 mg/dL
Rattus norvegicus [7]
  Activity: 91 IU/L
Rattus norvegicus [8]
  Activity: 5 g/dL
Rattus norvegicus [9]
  Activity: 24 mg/dL
Rattus norvegicus [10]
  Activity: 8.3 mg/dL
Rattus norvegicus [11]
  Activity: inactive
Rattus norvegicus [12]
  Activity: 151 mmol/L
[13]
  Activity: 0.04 mmol/L
Rattus norvegicus [14]
  Activity: 4.7 mmol/L
Rattus norvegicus [15]
  Activity: 622 IU/L
Rattus norvegicus [16]
  Activity: 149 mg/dL
VSMC
  Activity: 53%
Rattus norvegicus [17]
  Activity: 48 mg/dL

## CCCCc1ncc(COC(=O)CCc2ccc(O)c(O)c2)n1Cc1ccc(-c2ccccc2-c2nnn[nH]2)cc1
Rattus norvegicus [18]
  Activity: 0.43 mg/dL
Rattus norvegicus [19]
  Activity: Active
Rattus norvegicus [20]
  Activity: 24 mg/dL
Rattus norvegicus [21]
  Activity: 151 mmol/L
Rattus norvegicus [22]
  Activity: Active
Rattus norvegicus [23]
  Activity: 60 mg/dL
Rattus norvegicus [24]
  Activity: 55 mg/dL
Rattus norvegicus [25]
  Activity: 4.5 g/dL
Rattus norvegicus [4]
  Activity: inactive
Rattus norvegicus [26]
  Activity: 149 mg/dL
Rattus norvegicus [27]
  Activity: 25 IU/L
Rattus norvegicus [28]
  Activity: 85 IU/L
Rattus norvegicus [11]
  Activity: inactive
Rattus norvegicus [29]
  Activity: 4.4 mmol/L
[13]
  Activity: 0.31 mmol/L
Rattus norvegicus [30]
  Activity: Active
Rattus norvegicus [31]
  Activity: 8.6 mg/dL
Rattus norvegicus [32]
  Activity: Active
Rattus norvegicus [33]
  Activity: Active
Rattus norvegicus [34]
  Activity: 600 IU/L
VSMC
  Activity: 60%

From ChEMBL document CHEMBL1156133, “Losartan-antioxidant hybrids: novel molecules for the prevention of hypertension-induced cardiovascular damage” (J Med Chem, 2009)
